From ChEMBL document CHEMBL4354843, “Structure-Based Design of a Potent and Selective Covalent Inhibitor for SRC Kinase That Targets a P-Loop Cysteine” (J Med Chem, 2020)

Assays:
[1] = biological target: Testis-specific serine/threonine-protein kinase 1 (Homo sapiens) (UniProt Q9BXA7); assay: Binding affinity to wild-type human full length TSSK1B (M1 to Q367 residues) expressed in bacterial expression system assessed as residual binding level at 1 uM by Kinomescan method relative to control
Procedure, shortened: (§1)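 KinomeScan, an active site-directed competition binding panel of 468 kinases. The test compound was at 1 μM. The readout is remaining kinase binding as a percentage of the DMSO control. Scores above 35% were treated as weak binding and not listed.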

[2] = biological target: Casein kinase II subunit alpha' (Homo sapiens) (UniProt P19784); assay: Binding affinity to wild-type human full length CSNK2A2 (M1 to R350 residues) expressed in mammalian expression system assessed as residual binding level at 1 uM by Kinomescan method relative to control
Procedure, shortened: (§2)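 Active-site-directed KinomeScan competition binding panel covering 468 kinases, compound tested at 1 μM. Each readout is the kinase signal remaining with compound, expressed as a percentage of the DMSO control. […]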

[3] = biological target: Dual specificity mitogen-activated protein kinase kinase 5 (Homo sapiens) (UniProt Q13163); assay: Binding affinity to wild-type human partial length MEK5 (L98 to P448 residues) expressed in mammalian expression system assessed as residual binding level at 1 uM by Kinomescan method relative to control
Procedure, shortened: (§3)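 Active-site-directed competition binding panel of 468 kinases (KinomeScan), compound at 1 μM. The read-out is kinase remaining bound, given as a percentage of the DMSO control. […]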

[4] = biological target: LIM domain kinase 1 (Homo sapiens) (UniProt P53667); assay: Binding affinity to wild-type human full length LIMK1 (M1 to D647 residues) expressed in bacterial expression system assessed as residual binding level at 1 uM by Kinomescan method relative to control; procedure, shortened: as §2
[5] = biological target: Ribosomal protein S6 kinase alpha-1 (Homo sapiens) (UniProt Q15418); assay: Binding affinity to wild-type human partial length N-terminal RSK1 Kinase domain 1 (M1 to E388 residues) expressed in bacterial expression system assessed as residual binding level at 1 uM by Kinomescan method relative to control
[6] = biological target: Serine/threonine-protein kinase TBK1 (Homo sapiens) (UniProt Q9UHD2); assay: Binding affinity to wild-type human full length TBK1 (M1 to L729 residues) expressed in mammalian expression system assessed as residual binding level at 1 uM by Kinomescan method relative to control; procedure, shortened: as §1
[7] = biological target: Cyclin-dependent kinase 4 (Homo sapiens) (UniProt P11802); assay: Binding affinity to wild-type human full length CDK4 (M1 to E303 residues) expressed in mammalian expression system assessed as residual binding level at 1 uM by Kinomescan method relative to control; procedure, shortened: as §2
[8] = system: Mast/stem cell growth factor receptor Kit (Homo sapiens), P10721 [V559D]; assay: Binding affinity to human partial length KIT V559D mutant (Y545 to D952 residues) expressed in bacterial expression system assessed as residual binding level at 1 uM by Kinomescan method relative to control
Procedure, shortened: (§4)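 KinomeScan active site-directed competition binding panel (468 kinases), compound tested at 1 μM. Result expressed as remaining kinase signal versus DMSO control (percent of control).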

[9] = biological target: Serine/threonine-protein kinase NIM1 (Homo sapiens) (UniProt Q8IY84); assay: Binding affinity to wild-type human partial length NIM1 (Q44 to N355 residues) expressed in mammalian expression system assessed as residual binding level at 1 uM by Kinomescan method relative to control
[10] = system: Receptor-type tyrosine-protein kinase FLT3 (Homo sapiens), P36888 [UNDEFINED MUTATION]; assay: Binding affinity to human partial length FLT3 ITD/D835V double mutant expressed in bacterial expression system assessed as residual binding level at 1 uM by Kinomescan method relative to control; procedure, shortened: as §4
[11] = biological target: Mitogen-activated protein kinase kinase kinase 7 (Homo sapiens) (UniProt O43318); assay: Binding affinity to wild-type human partial length TAK1 (M1 to Q303 residues) expressed in mammalian expression system assessed as residual binding level at 1 uM by Kinomescan method relative to control
Procedure, shortened: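 Active site-directed competition binding panel (KinomeScan, 468 kinases). Test compound at 1 μM. Read-out is kinase binding remaining versus DMSO control, expressed as percent of control. Scores above 35% are treated as weak binding.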

[12] = biological target: Tyrosine-protein kinase receptor TYRO3 (Homo sapiens) (UniProt Q06418); assay: Binding affinity to wild-type human partial length TYRO3 (S497 to T814 residues) expressed in bacterial expression system assessed as residual binding level at 1 uM by Kinomescan method relative to control
[13] = biological target: Protein kinase C epsilon type (Homo sapiens) (UniProt Q02156); assay: Binding affinity to wild-type human partial length PRKCE (A378 to P737 residues) expressed in mammalian expression system assessed as residual binding level at 1 uM by Kinomescan method relative to control
[14] = biological target: Serine/threonine-protein kinase Nek1 (Homo sapiens) (UniProt Q96PY6); assay: Binding affinity to wild-type human partial length NEK1 (M1 to K278 residues) expressed in bacterial expression system assessed as residual binding level at 1 uM by Kinomescan method relative to control
[15] = biological target: MAP kinase-activated protein kinase 5 (Homo sapiens) (UniProt Q8IW41); assay: Binding affinity to wild-type human partial length MAPKAPK5 (M1 to D322 residues) expressed in mammalian expression system assessed as residual binding level at 1 uM by Kinomescan method relative to control
[16] = biological target: Dual specificity mitogen-activated protein kinase kinase 2 (Homo sapiens) (UniProt P36507); assay: Binding affinity to wild-type human full length MEK2 (M1 to V400 residues) expressed in mammalian expression system assessed as residual binding level at 1 uM by Kinomescan method relative to control; procedure, shortened: as §1
[17] = biological target: Serine/threonine-protein kinase MRCK alpha (Homo sapiens) (UniProt Q5VT25); assay: Binding affinity to wild-type human partial length MRCKA (L57 to V418 residues) expressed in bacterial expression system assessed as residual binding level at 1 uM by Kinomescan method relative to control
[18] = biological target: Serine/threonine-protein kinase Nek6 (Homo sapiens) (UniProt Q9HC98); assay: Binding affinity to wild-type human full length NEK6 (M8 to T313 residues) expressed in bacterial expression system assessed as residual binding level at 1 uM by Kinomescan method relative to control
Procedure, shortened: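 Active-site-directed competition binding panel (KinomeScan) covering 468 kinases. Test agent was screened at 1 μM. The read-out is the remaining kinase signal expressed relative to a DMSO control. Scores above 35%, taken as weak binding, were not reported.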

[19] = biological target: Receptor tyrosine-protein kinase erbB-4 (Homo sapiens) (UniProt Q15303); assay: Binding affinity to wild-type human partial length ERBB4 (L690 to K994 residues) expressed in bacterial expression system assessed as residual binding level at 1 uM by Kinomescan method relative to control; procedure, shortened: as §3
[20] = biological target: Activin receptor type-1-like (Homo sapiens) (UniProt P37023); assay: Binding affinity to wild-type human ACVRL1 (L164 to Q503 residues) expressed in bacterial expression system assessed as residual binding level at 1 uM by Kinomescan method relative to control; procedure, shortened: as §2

SMILES: C=CC(=O)Nc1ccccc1Nc1nc(Nc2ccc(N3CCN(C)CC3)cc2)ncc1C(=O)Nc1c(C)cccc1Cl
- Activity [1]: 86%
- Activity [2]: 100%
- Activity [3]: 81%
- Activity [4]: 100%
- Activity [5]: 100%
- Activity [6]: 70%
- Activity [7]: 97%
- Activity [8]: 21%
- Activity [9]: 100%
- Activity [10]: 89%
- Activity [11]: 99%
- Activity [12]: 89%
- Activity [13]: 100%
- Activity [14]: 100%
- Activity [15]: 100%
- Activity [16]: 93%
- Activity [17]: 100%
- Activity [18]: 100%
- Activity [19]: 6.6%
- Activity [20]: 100%
